Data reported in ChEMBL document CHEMBL1148521, “Synthesis, antitumor activity, and mechanism of action of benzo[a]pyrano[3,2-h]acridin-7-one analogues of acronycine” (J Med Chem, 2006).
pIC50: −log10 of the molar value. Active and inactive are the calls of the source. The rule behind the calls is not given here.

Columns and labels:
L1210 [1] = assay: Antiproliferative activity against mouse L1210 cell line by MTT assay; assay type: functional, cell-based
In short: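 L1210 cells cultured in RPMI 1640 with 10% fetal calf serum, 2 mM glutamine, penicillin/streptomycin and 10 mM HEPES pH 7.4. Exposed to nine serial drug dilutions in triplicate for 48 h (four doubling times), then read by tetrazolium (MTT) assay. IC50 is the concentration cutting optical density by 50% versus untreated controls; mean of at least three independent experiments.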

Nucleic Acid = assay: Alkylation of DNA at 50 uM by gel shift assay; assay type: nucleic-acid assay
In short: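 Radiolabeled 117-bp pBS DNA fragment (EcoRI/PvuII cut, 3′-end-labeled at EcoRI site with [³²P]dATP, gel-purified) incubated with drug at 50 µM in 1 mM Na cacodylate pH 7.0, dark, room temperature, 2 h or 24 h. Resolved on native polyacrylamide gel in TBE; bound versus free DNA scored as strong, weak or no alkylation.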

KB 3-1 = assay: Antiproliferative activity against human KB-3-1 cell line by MTT assay; assay type: functional, cell-based
In short: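 KB-3-1 cells grown in DMEM with 10% fetal calf serum, 2 mM glutamine, penicillin/streptomycin and 10 mM HEPES pH 7.4. Microculture tetrazolium assay: nine serial drug dilutions in triplicate for 96 h (four doubling times). IC50 is the concentration halving optical density relative to untreated controls; mean of at least three separate experiments.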

L1210 [2] = assay: Cell cycle arrest in L1210 cell line by accumulation at S phase at 5 uM after 21 hrs; assay type: functional, Mus musculus
In short: (§1)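 L1210 cells at 5 × 10⁵ cells/mL treated 21 h with various drug concentrations. Then ethanol-fixed (70%), washed, and stained 30 min at 20 °C in PBS with 100 µg/mL RNase and 50 µg/mL propidium iodide. Flow cytometry on 10 000 cells per sample. Highest percentage of S-phase cells reported with the concentration giving it.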

L1210 [3] = assay: Cell cycle arrest in L1210 cell line by accumulation at S phase at 2.5 uM after 21 hrs; assay type: functional, Mus musculus; in short: as §1
L1210 [4] = assay: Cell cycle arrest in L1210 cell line by accumulation at S phase at 10 uM after 21 hrs; assay type: functional, Mus musculus; in short: as §1
L1210 [5] = assay: Cell cycle arrest in L1210 cell line by accumulation at S phase after 21 hrs; assay type: functional, cell-based; details: Mus musculus; in short: as §1
L1210 [6] = assay: Cell cycle arrest in L1210 cell line by accumulation at S phase at 0.25 uM after 21 hrs; assay type: functional, Mus musculus; in short: as §1
MC-38 = assay: Antiproliferative activity against mouse C38 cell line implanted in B6D2F1 mouse at 4 mg/kg, iv; assay type: functional

Row | SMILES | pIC50 (L1210 [1]) | Activity (Nucleic Acid) | pIC50 (KB 3-1) | Activity (L1210 [2]) [%] | Activity (L1210 [3]) [%] | Activity (L1210 [4]) [%] | Activity (L1210 [5]) | Activity (L1210 [6]) [%] | Activity (MC-38) [%]
1 | COc1cc2c(c3c1c(=O)c1c4ccccc4ccc1n3C)C(=O)[C@@H](OC(C)=O)C(C)(C)O2 | 5.70 | inactive | 5.20 |  |  |  |  |  | 
2 | COc1cc2c(c3nc4ccc5ccccc5c4c(OC)c13)[C@@H](OC(C)=O)[C@@H](OC(C)=O)C(C)(C)O2 (racemic) | 5.10 | inactive | 5.14 |  |  |  |  |  | 
3 | COc1cc2c(c3c1c(=O)c1cc4ccccc4cc1n3C)[C@@H](OC(C)=O)[C@@H](OC(C)=O)C(C)(C)O2 (racemic) | 6.15 | Active | 7.00 | 73 |  |  |  |  | 
4 | COc1cc2c(c3c1c(=O)c1c4ccccc4ccc1n3C)[C@@H](O)[C@@H](OC(=O)CC(C)C)C(C)(C)O2 (racemic) | 6.00 | Active | 6.70 | 73 |  |  |  |  | 
5 | COc1cc2c(c3c1c(=O)c1c4ccccc4ccc1n3C)[C@@H](O)[C@@H](OC(=O)c1ccccc1)C(C)(C)O2 (racemic) | 6.10 | Active | 6.52 |  | 73 |  |  |  | 
6 | CCN(CC)C(=O)O[C@@H]1c2c(cc(OC)c3c(=O)c4c5ccccc5ccc4n(C)c23)OC(C)(C)[C@@H]1OC(=O)N(CC)CC (racemic) | 6.05 | Active | 6.10 |  |  | 43 |  |  | 
7 | C=CCCC(=O)O[C@@H]1c2c(cc(OC)c3c(=O)c4c5ccccc5ccc4n(C)c23)OC(C)(C)[C@@H]1OC(=O)CCC=C (racemic) | 6.30 | Active | 6.89 |  |  | 66 |  |  | 
8 | COc1cc2c(c3c1c(=O)c1c4ccccc4ccc1n3C)[C@@H](OC(C)=O)[C@@H](OC(=O)CC(C)C)C(C)(C)O2 (racemic) | 6.10 | Active | 7.00 | 76 |  |  |  |  | 
9 | CCC(=O)O[C@@H]1c2c(cc(OC)c3c(=O)c4c5ccccc5ccc4n(C)c23)OC(C)(C)[C@@H]1OC(=O)CC (racemic) | 6.30 | Active | 7.00 | 70 |  |  |  |  | 
10 | COc1cc2c(c3c1c(=O)c1c4ccccc4ccc1n3C)C=CC(C)(C)O2 [BENZO[A]ACRONYCINE] | 5.60 |  | 5.07 |  |  |  | inactive |  | 
11 | COc1cc2c(c3nc4ccc5ccccc5c4c(OC)c13)[C@@H](O)[C@@H](O)C(C)(C)O2 (racemic) | 5.85 | inactive | 5.20 |  |  |  |  |  | 
12 | CCC(=O)O[C@@H]1[C@H](O)c2c(cc(OC)c3c(=O)c4c5ccccc5ccc4n(C)c23)OC1(C)C (racemic) | 6.30 | Active | 7.00 | 69 |  |  |  |  | 
13 | COc1cc2c(c3nc4ccc5ccccc5c4c(OC)c13)C=CC(C)(C)O2 | 4.55 |  | 4.48 |  |  |  |  |  | 
14 | COc1cc2c(c3c1c(=O)c1c4ccccc4ccc1n3C)[C@H]1OC(=O)O[C@H]1C(C)(C)O2 (racemic) | 7.22 | inactive | 7.82 |  |  |  |  | 64 | 
15 | COc1cc2c(c3c1c(=O)c1c4ccccc4ccc1n3C)[C@@H](OC(=O)CC(C)C)[C@@H](OC(=O)CC(C)C)C(C)(C)O2 (racemic) | 6.15 | Active | 6.82 |  |  | 60 |  |  | 
16 | COc1cc2c(c3nc4ccc5ccccc5c4c(O)c13)C(=O)C(O)C(C)(C)O2 (centres undefined) | 6.30 | inactive | 5.70 |  |  |  | inactive |  | 
17 | C=CCCC(=O)O[C@@H]1[C@H](OC(C)=O)c2c(cc(OC)c3c(=O)c4c5ccccc5ccc4n(C)c23)OC1(C)C (racemic) | 6.15 | Active | 7.00 | 78 |  |  |  |  | 
18 | COc1cc2c(c3c1c(=O)c1ccccc1n3C)C=CC(C)(C)O2 [ACRONINE] | 4.64 |  | 5.43 |  |  |  |  |  | 
19 | C=CCCC(=O)O[C@@H]1[C@H](O)c2c(cc(OC)c3c(=O)c4c5ccccc5ccc4n(C)c23)OC1(C)C (racemic) | 6.10 | inactive | 6.60 | 70 |  |  |  |  | 
20 | COc1cc2c(c3c1c(=O)c1c4ccccc4ccc1n3C)[C@@H](O)[C@@H](O)C(C)(C)O2 (racemic) | 4.31 | inactive | 4.49 |  |  |  |  |  | 
21 | COc1cc2c(c3c1c(=O)c1c4ccccc4ccc1n3C)[C@@H](O)[C@@H](OC(C)=O)C(C)(C)O2 (racemic) | 6.15 | Active | 6.70 | 76 |  |  |  |  | 
22 | COc1cc2c(c3c1c(=O)c1c4ccccc4ccc1n3C)[C@@H](OC(C)=O)[C@@H](OC(C)=O)C(C)(C)O2 (racemic) | 6.15 | Active | 6.82 | 68 |  |  |  |  | > 80
23 | COc1cc2c(c3c1c(=O)c1c4ccccc4ccc1n3C)[C@@H](O)[C@@H](OC(=O)N(C)C)C(C)(C)O2 (racemic) | 6.30 | Active | 7.00 |  |  | 73 |  |  | 
